Data published in ChEMBL document CHEMBL1142515, “Synthesis and evaluation of structurally constrained quinazolinone derivatives as potent and selective histamine H3 receptor inverse agonists” (J Med Chem, 2008).

Legend:
[1] = Cmax in Sprague-Dawley rat at 1 mg/kg, iv and 3 mg/kg, po; type: ADME, organism-based; settings: in vivo
Method in brief: (§1)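 Male SD rats, male Beagle dogs, male rhesus monkeys given single doses iv (PEG400/EtOH/H2O 50/10/40) or po by gavage (0.5% methylcellulose suspension). Rats 1 mg/kg iv and 3 mg/kg po; dogs and monkeys 0.3 mg/kg iv and 1 mg/kg po. Plasma sampled at multiple times up to 24 h, deproteinized with ethanol plus internal standard. Mean of n = 3 animals/dose.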

[2] = tested on: LLC-PK1; test: Ratio of permeability from apical to basolateral side over basolateral to apical side in pig LLC-PK1 cells expressing human MDR1; type: ADME, cell-based, Sus scrofa
[3] = target: Histamine H1 receptor (Homo sapiens, UniProt P35367); test: Inhibition of human histamine H1 receptor
[4] = Ratio of drug level brain to plasma in mdr1a (-/-) deficient CF1 mouse at 1 mg/kg, po after 2 hrs; type: ADME, organism-based; set-up: dose 1 mg/kg, route oral; settings: read-out: BPR
Method in brief: (§2)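 Female mdr1a (+/+) and mdr1a (−/−) CF-1 mice dosed by oral gavage. Terminal blood and whole brain collected 2 h later. Brain homogenized by ultrasonication in 4 volumes water. Plasma and brain deproteinized with ethanol plus internal standard, then measured by LC-MS/MS (positive ESI, MRM). Mean ± SE, n = 3. Brain/plasma ratios calculated from mean values.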

[5] = Ratio of drug level in brain to plasma in Sprague-Dawley rat at 10 mg/kg, po after 2 hrs; type: ADME, organism-based; set-up: dose 10 mg/kg, route oral; settings: read-out: BPR
Method in brief: (§3)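 Male SD rats dosed orally at 10 mg/kg. Plasma, brain and CSF concentrations determined 2 h after dosing. Brain/plasma ratio taken from these levels. Mean of n = 3 animals.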

[6] = Cmax in anesthetized Beagle dog at 3 mg/kg, iv; type: ADME, organism-based, Canis lupus familiaris; set-up: dose 3 mg/kg, route intravenous; settings: in vivo
Method in brief: (§4)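 Anesthetized, ventilated dogs given 3 mg/kg iv and monitored for cardiovascular effects.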

[7] = tested on: Mus musculus; test: Toxicity against in ICR mouse assessed as gross behavior activity at 100 mg/kg; type: organism-based; set-up: dose 100 mg/kg; settings: in vivo
Method in brief: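 Mice dosed orally at 100 mg/kg. Scored for psychomotor and motor activity, muscle tone, CNS excitation, autonomic responses and reflexes.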

[8] = target: Histamine H3 receptor (Rattus norvegicus, UniProt Q9QYN8); test: Displacement of [3H]N-alpha-methylhistamine from rat recombinant histamine H3 receptor expressed in HEK293 cells; type: cell-based
[9] = Plasma clearance in Sprague-Dawley rat at 1 mg/kg, iv; type: ADME, organism-based; set-up: dose 1 mg/kg, route intravenous; method in brief: as §1
[10] = Ex vivo drug level wild type mdr1a (+/+) CF1 mouse plasma at 1 mg/kg, po after 2 hrs; type: ADME, organism-based; set-up: dose 1 mg/kg, route oral; settings: read-out: Drug uptake; method in brief: as §2
[11] = Ex vivo drug level in mdr1a (-/-) deficient CF1 mouse plasma at 1 mg/kg, po after 2 hrs; type: ADME, organism-based; set-up: dose 1 mg/kg, route oral; settings: read-out: Drug uptake; method in brief: as §2
[12] = target: T1, Histamine H3 receptor (Homo sapiens, UniProt Q9Y5N1); test: Displacement of [3H]N-alpha-methylhistamine from human recombinant histamine H3 receptor expressed in CHO-K1 cells; type: cell-based
[13] = target: Voltage-gated inwardly rectifying potassium channel KCNH2 (Homo sapiens, UniProt Q12809); test: Antagonist activity at human ERG in HEK293 cells assessed as inhibition of [35S]N-[(4R)-1'-[(2R)-6-cyano-1,2,3,4-tetrahydro-2-naphthalenyl]-3,4-dihydro-4-hydroxyspiro[2H-1-benzopyran-2,4'-piperidin]-6-yl]methanesulfonamide binding
[14] = tested on: Mus musculus; test: Ex vivo receptor occupancy of histamine H3 receptor expressed in po dosed MDR1a deficient CF1 mouse plasma assessed by brain occupancy/brain to plasma ratio after 2 hrs; type: functional
Method in brief: (§5)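 Female wild-type and mdr1a (−/−) CF-1 mice given vehicle or compound po (0.1–3 mg/kg) and decapitated at 2 h. Coronal striatal sections (20 μm) incubated 10 min at room temperature with 400 pM tritiated quinazolinone H3 inverse agonist radioligand in sodium phosphate buffer. Nonspecific binding defined with 10 μM R-α-methylhistamine. Sections imaged 6 h by beta-Imager. Brain Occ90 obtained from occupancy versus brain concentration. Plasma Occ90 = brain Occ90/brain-to-plasma ratio.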

[15] = Ratio of drug level brain to plasma in wild type mdr1a (+/+) CF1 mouse at 1 mg/kg, po after 2 hrs; type: ADME, organism-based; set-up: dose 1 mg/kg, route oral; settings: read-out: BPR; method in brief: as §2
[16] = tested on: Rattus norvegicus; test: Ex vivo receptor occupancy of histamine H3 receptor in Sprague-Dawley rat assessed as drug level in brain at 1 mg/kg, po after 2 hrs; type: functional
Method in brief: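 Male SD rats given vehicle or 1 mg/kg compound by oral gavage and decapitated at 2 h. Striatal sections (20 μm) incubated 10 min at room temperature with 400 pM tritiated H3 inverse agonist radioligand in sodium phosphate buffer. Nonspecific binding defined with 10 μM R-α-methylhistamine. Beta-Imager exposure 6 h. Drug levels measured by LC-MS/MS.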

[17] = tested on: Rattus norvegicus; test: Increase in tele-methylhistamine level in po dosed Sprague-Dawley rat brain after 2 hrs relative to control; type: functional, organism-based
Method in brief: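 Male SD rats given vehicle (0.5% methylcellulose) or compound po at 1, 3, 10 mg/kg, co-dosed with pargyline ip. Decapitated at 2 h and brains homogenized. tele-Methylhistamine measured by HPLC with fluorometry after solid-phase extraction. Mean ± SE from five experiments. Compared with vehicle by ANOVA with Dunnett's test.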

[18] = AUC (0 to infinity) in Sprague-Dawley rat at 3 mg/kg, po; type: ADME, organism-based; set-up: time infinity, dose 3 mg/kg, route oral; settings: plasma; method in brief: as §1
[19] = Cmax in rhesus monkey at 0.3 mg/kg, iv and 1 mg/kg, po; type: ADME, organism-based, Macaca mulatta; settings: in vivo; method in brief: as §1
[20] = Drug level in Sprague-Dawley rat cerebrospinal fluid at 10 mg/kg, po after 2 hrs; type: ADME, organism-based; set-up: dose 10 mg/kg, route oral; settings: read-out: Drug uptake; method in brief: as §3
[21] = Ratio of drug level in cerebrospinal fluid to brain in Sprague-Dawley rat at 10 mg/kg, po after 2 hrs; type: ADME, organism-based, CSF/Brain; set-up: dose 10 mg/kg, route oral; settings: in vivo
[22] = Plasma concentration in Sprague-Dawley rat at 10 mg/kg, po after 2 hrs; type: ADME, organism-based; set-up: dose 10 mg/kg, route oral; method in brief: as §3
[23] = tested on: Brain; test: Drug level in Sprague-Dawley rat brain at 10 mg/kg, po after 2 hrs; type: ADME, organism-based; set-up: dose 10 mg/kg, route oral; settings: in vivo; method in brief: as §3
[24] = Plasma clearance in rhesus monkey at 0.3 mg/kg, iv; type: ADME, organism-based, Macaca mulatta; set-up: dose 0.3 mg/kg, route intravenous; method in brief: as §1
[25] = Oral bioavailability in Sprague-Dawley rat at 3 mg/kg; type: ADME, organism-based; settings: in vivo; method in brief: as §1
[26] = AUC (0 to infinity) in Beagle dog at 1 mg/kg, po; type: ADME, organism-based, Canis lupus familiaris, Plasma; set-up: time infinity, dose 1 mg/kg, route oral; settings: Beagle, plasma; method in brief: as §1
[27] = target: T1, Histamine H3 receptor; test: Antagonist activity at human cloned histamine H3 receptor expressed in CHO-K1 cells assessed as inhibition of R-alpha-methylhistamine-induced [35S]GTPgammaS binding; type: functional, cell-based
[28] = tested on: LLC-PK1; test: Ratio of permeability from apical to basolateral side over basolateral to apical side in pig LLC-PK1 cells expressing mouse MDR1a; type: ADME, cell-based, Sus scrofa
[29] = Oral bioavailability in rhesus monkey at 1 mg/kg; type: ADME, organism-based, Macaca mulatta; settings: in vivo; method in brief: as §1
[30] = Oral bioavailability in Beagle dog at 1 mg/kg; type: ADME, organism-based, Canis lupus familiaris; settings: Beagle, in vivo; method in brief: as §1
[31] = Cmax in Beagle dog at 0.3 mg/kg, iv and 1 mg/kg, po; type: ADME, organism-based, Canis lupus familiaris; settings: in vivo; method in brief: as §1
[32] = tested on: Mus musculus; test: Ex vivo receptor occupancy of histamine H3 receptor expressed in wild type po dosed CF1 mouse brain after 2 hrs; type: functional; method in brief: as §5
[33] = Plasma clearance in Beagle dog at 0.3 mg/kg, iv; type: ADME, organism-based, Canis lupus familiaris; set-up: dose 0.3 mg/kg, route intravenous; method in brief: as §1
[34] = target: Histamine H2 receptor (Homo sapiens, UniProt P25021); test: Inhibition of human histamine H2 receptor
[35] = tested on: Mus musculus; test: Ex vivo receptor occupancy of histamine H3 receptor expressed in po dosed wild type CF1 mouse plasma assessed by brain occupancy/brain to plasma ratio after 2 hrs; type: functional; method in brief: as §5
[36] = target: Histamine H4 receptor (Homo sapiens, UniProt Q9H3N8); test: Inhibition of human histamine H4 receptor
[37] = tested on: Brain; test: Ex vivo drug level in mdr1a deficient CF1 mouse brain at 1 mg/kg, po after 2 hrs; type: ADME, organism-based; set-up: dose 1 mg/kg, route oral; method in brief: as §2
[38] = target: Histamine H3 receptor (Mus musculus, UniProt P58406); test: Displacement of [3H]N-alpha-methylhistamine from mouse recombinant histamine H3 receptor
[39] = AUC (0 to infinity) in rhesus monkey at 1 mg/kg, po; type: ADME, organism-based, Macaca mulatta, Plasma; set-up: time infinity, dose 1 mg/kg, route oral; settings: plasma; method in brief: as §1
[40] = tested on: Brain; test: Ex vivo drug level in wild type mdr1a (+/+) CF1 mouse brain at 1 mg/kg, po after 2 hrs; type: ADME, organism-based; set-up: dose 1 mg/kg, route oral; method in brief: as §2
[41] = tested on: Canis familiaris; test: Toxicity against in anesthetized Beagle dog assessed as cardiovascular effects; type: organism-based, Canis lupus familiaris; settings: in vivo; method in brief: as §4

T1 sequence (Q9Y5N1 whole entry): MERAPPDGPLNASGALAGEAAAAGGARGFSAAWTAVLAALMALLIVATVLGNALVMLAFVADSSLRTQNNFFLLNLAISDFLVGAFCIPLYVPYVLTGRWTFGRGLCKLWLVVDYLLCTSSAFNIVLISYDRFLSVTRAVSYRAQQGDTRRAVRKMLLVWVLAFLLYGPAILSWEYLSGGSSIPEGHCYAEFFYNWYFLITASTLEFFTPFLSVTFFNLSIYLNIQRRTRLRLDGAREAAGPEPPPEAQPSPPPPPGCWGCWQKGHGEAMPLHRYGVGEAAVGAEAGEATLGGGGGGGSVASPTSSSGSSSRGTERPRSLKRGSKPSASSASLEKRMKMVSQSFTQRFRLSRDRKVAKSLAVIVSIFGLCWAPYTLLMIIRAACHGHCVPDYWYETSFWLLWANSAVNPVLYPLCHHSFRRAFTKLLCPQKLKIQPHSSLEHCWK
Histamine H3 receptor (Mus musculus, UniProt P58406), sequence (P58406 whole entry): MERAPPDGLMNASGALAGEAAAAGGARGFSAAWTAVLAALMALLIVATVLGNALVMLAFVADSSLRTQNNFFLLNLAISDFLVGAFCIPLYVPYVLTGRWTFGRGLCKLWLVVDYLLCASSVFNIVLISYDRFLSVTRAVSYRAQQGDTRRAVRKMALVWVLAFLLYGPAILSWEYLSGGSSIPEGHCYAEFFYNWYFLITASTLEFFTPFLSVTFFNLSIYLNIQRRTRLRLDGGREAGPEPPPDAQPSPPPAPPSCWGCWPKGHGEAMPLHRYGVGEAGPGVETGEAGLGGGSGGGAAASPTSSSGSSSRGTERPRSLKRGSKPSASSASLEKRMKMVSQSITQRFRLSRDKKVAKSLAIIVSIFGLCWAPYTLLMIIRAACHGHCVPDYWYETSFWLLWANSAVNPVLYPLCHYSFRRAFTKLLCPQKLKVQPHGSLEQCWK
Histamine H1 receptor, sequence (P35367 whole entry): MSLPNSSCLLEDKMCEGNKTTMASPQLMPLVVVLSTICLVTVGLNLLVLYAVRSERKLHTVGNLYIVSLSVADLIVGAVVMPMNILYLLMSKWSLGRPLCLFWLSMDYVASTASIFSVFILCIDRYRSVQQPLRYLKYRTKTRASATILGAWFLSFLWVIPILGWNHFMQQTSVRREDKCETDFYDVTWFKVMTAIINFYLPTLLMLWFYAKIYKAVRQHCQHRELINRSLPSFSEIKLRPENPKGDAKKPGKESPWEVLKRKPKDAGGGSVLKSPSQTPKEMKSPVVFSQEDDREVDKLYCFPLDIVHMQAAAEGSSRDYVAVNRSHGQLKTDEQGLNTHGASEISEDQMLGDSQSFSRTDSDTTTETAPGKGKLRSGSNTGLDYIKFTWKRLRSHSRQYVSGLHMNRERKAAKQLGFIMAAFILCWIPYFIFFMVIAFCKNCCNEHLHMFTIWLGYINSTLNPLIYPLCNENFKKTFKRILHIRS
Voltage-gated inwardly rectifying potassium channel KCNH2, sequence (Q12809 whole entry): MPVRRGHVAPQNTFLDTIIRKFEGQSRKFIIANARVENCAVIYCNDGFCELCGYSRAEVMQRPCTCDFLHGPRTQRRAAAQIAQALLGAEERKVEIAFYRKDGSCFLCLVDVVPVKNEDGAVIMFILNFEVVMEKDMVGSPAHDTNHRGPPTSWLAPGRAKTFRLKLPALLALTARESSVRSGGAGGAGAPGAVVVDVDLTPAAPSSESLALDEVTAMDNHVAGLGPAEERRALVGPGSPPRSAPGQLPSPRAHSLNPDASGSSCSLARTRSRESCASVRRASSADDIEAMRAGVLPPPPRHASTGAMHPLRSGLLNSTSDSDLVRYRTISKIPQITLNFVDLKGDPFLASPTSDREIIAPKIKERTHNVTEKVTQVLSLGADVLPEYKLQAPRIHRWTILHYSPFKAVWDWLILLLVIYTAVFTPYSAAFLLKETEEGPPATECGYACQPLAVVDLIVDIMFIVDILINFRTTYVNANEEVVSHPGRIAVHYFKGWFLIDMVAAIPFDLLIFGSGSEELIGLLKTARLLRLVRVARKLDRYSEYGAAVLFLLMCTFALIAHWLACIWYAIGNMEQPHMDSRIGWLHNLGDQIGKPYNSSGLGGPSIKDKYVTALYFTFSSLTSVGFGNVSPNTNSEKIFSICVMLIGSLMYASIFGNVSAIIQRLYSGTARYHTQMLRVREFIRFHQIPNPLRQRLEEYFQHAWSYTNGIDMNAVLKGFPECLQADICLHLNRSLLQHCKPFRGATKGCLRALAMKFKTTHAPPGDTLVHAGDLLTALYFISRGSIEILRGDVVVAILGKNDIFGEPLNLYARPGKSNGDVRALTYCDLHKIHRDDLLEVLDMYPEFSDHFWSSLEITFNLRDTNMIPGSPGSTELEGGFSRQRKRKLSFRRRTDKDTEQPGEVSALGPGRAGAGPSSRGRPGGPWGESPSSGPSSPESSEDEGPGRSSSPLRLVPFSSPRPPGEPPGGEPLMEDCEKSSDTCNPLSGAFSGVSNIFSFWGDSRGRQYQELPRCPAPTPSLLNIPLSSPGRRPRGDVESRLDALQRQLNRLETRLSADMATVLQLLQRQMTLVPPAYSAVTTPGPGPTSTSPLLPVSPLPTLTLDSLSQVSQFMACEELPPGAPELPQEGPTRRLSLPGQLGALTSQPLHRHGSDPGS
Histamine H2 receptor, sequence (P25021 whole entry): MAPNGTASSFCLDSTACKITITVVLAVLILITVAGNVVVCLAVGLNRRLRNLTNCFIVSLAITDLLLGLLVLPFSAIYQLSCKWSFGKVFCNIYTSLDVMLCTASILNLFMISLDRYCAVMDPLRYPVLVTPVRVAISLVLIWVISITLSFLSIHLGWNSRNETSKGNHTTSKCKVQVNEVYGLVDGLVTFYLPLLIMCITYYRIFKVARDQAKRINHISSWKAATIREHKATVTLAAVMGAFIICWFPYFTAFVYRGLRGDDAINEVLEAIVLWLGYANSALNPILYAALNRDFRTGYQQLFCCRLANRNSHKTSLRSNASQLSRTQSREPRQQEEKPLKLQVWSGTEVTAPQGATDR
Histamine H3 receptor (Rattus norvegicus, UniProt Q9QYN8), sequence (Q9QYN8 whole entry): as the sequence (P58406 whole entry) above, with A15T, T286A, G290A, H387R, V389I counted along it

- Cmax [1]: 420 nM
- Ratio [2]: 0.7
- IC50 [3]: > 10000 nM
- Kp at 2 h [4]: 13
- Kp at 2 h [5]: 3.3
- Cmax [6]: 3200 nM
- Ki [8]: 2.3 nM
- clearance [9]: 24 mL/min/kg
- concentration at 2 h [10]: 12 nM
- concentration at 2 h [11]: 10 nM
- Ki [12]: 3.6 nM
- Kp at 2 h [15]: 2.6
- AUC(0-inf) [18]: 1.66 µM·h
- Cmax [19]: 50 nM
- concentration at 2 h [20]: 110 nM
- Ratio [21]: 0.05
- concentration at 2 h [22]: 700 nM
- Drug uptake [23]: 2.3 nmol/g
- clearance [24]: 26 mL/min/kg
- bioavailability [25]: 33%
- AUC(0-inf) [26]: 1.3 µM·h
- IC50 [27]: 0.33 nM
- Ratio [28]: 2.5
- bioavailability [29]: 11%
- bioavailability [30]: 46%
- Cmax [31]: 280 nM
- clearance [33]: 13 mL/min/kg
- IC50 [34]: > 10000 nM
- IC50 [36]: > 10000 nM
- Drug uptake [37]: 0.137 nmol/g
- Ki [38]: 3.9 nM
- AUC(0-inf) [39]: 0.15 µM·h
- Drug uptake [40]: 0.031 nmol/g
Structure (SMILES): Cc1nc2cccc(C(F)(F)F)c2c(=O)n1-c1ccc(OC2CCN(C3CCC3)CC2)cc1
- Activity [7]: Non-toxic
- IC50 [13]: > 10000 nM
- Occ90 [14]: 11 nM
- Activity [16]: >90%
- Activity [17]: Dose-dependent effect
- Occ90 [32]: 0.15 nmol/g
- Occ90 [35]: 58 nM
- Activity [41]: Non-toxic
